How the values were obtained:
[1] = target: 5-hydroxytryptamine receptor 6 (Homo sapiens, UniProt P50406); assay: Displacement of [3H]-LSD from human recombinant 5HT-6 receptor expressed in CHOK1 cell membranes after 60 mins; set-up: species or system CHO-K1
Outline: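 CHO-K1 membranes expressing human 5-HT6 incubated with 1 nM [3H]LSD for 60 min at 27 °C in 50 mM Tris-HCl pH 7.4 containing 4 mM CaCl2 and 0.1% ascorbic acid. Terminated by filtration on glass-fiber filters presoaked in 0.5% PEI. Methiothepin defined nonspecific binding.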

[2] = Displacement of [3H]-YM-09151-2 from cloned dopamine D4.2 receptor (unknown origin) expressed in Sf9 cells after 60 mins; set-up: species or system Homo sapiens
Outline: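 Sf9 membranes with cloned D4.2 receptor incubated with 0.2 nM [3H]YM-09151-2 for 60 min at 27 °C in 50 mM Tris-HCl pH 7.4, 5 mM MgCl2, 5 mM EDTA, 5 mM KCl, 1.5 mM CaCl2. Clozapine defined nonspecific binding. Filtered on glass-fiber filters presoaked in 0.3% PEI.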

D(2) dopamine receptor = D(2) dopamine receptor (Homo sapiens, UniProt P14416); assay: Displacement of [3H]-methylspiperone from dopamine D2L receptor (unknown origin) after 60 mins
Outline: (§1)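 Receptor membranes incubated at 27 °C, 60 min for D2L and 30 min for D3, with [3H]methylspiperone (0.2 nM for D2L, 0.25 nM for D3) and test compound at a range of concentrations. Buffer was 50 mM Tris-HCl pH 7.4, 10 mM MgCl2, 1 mM EDTA, 120 mM NaCl. Nonspecific binding defined with haloperidol (D2) or GR103691 (D3). IC50 obtained by nonlinear regression.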

[3] = target: T1, 5-hydroxytryptamine receptor 2A (Homo sapiens, UniProt P28223); assay: Antagonist activity at serotonin-activated human recombinant 5HT-2A receptor expressed in HEK293 cells assessed as decrease in intracellular calcium level after 5 mins measured for 1 min by fluorescence assay; type: functional, cell-based; settings: read-out: EC50 (the source's name)
Outline: (§2)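 Cells were washed with HBSS/20 mM HEPES, then loaded 50 min with Fluo-4 NW dye in HBSS with 2.5 mM probenecid. Compound was added for 5 min at 37 °C, then serotonin; fluorescence followed 1 min. Run in duplicate or quadruplicate, repeated several times; IC50 by nonlinear regression.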

[4] = target: T2, 5-hydroxytryptamine receptor 2C (Homo sapiens, UniProt P28335); assay: Displacement of [3H]-mesulergine from human recombinant 5HT-2C receptor expressed in CHOK1 cell membranes after 30 mins; set-up: species or system CHO-K1
T2 sequence (P28335 whole entry): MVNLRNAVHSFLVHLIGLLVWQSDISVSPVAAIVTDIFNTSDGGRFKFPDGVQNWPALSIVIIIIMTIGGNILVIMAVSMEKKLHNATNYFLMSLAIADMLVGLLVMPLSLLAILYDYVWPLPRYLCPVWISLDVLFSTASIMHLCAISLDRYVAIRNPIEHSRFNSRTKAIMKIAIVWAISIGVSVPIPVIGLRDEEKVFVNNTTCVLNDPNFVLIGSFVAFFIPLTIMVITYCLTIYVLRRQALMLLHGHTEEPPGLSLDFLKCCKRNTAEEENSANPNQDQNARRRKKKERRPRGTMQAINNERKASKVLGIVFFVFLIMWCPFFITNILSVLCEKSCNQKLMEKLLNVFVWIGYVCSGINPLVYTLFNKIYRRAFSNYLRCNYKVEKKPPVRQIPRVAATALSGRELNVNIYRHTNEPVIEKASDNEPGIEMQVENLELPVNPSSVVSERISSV
Outline: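 Frozen CHO-K1 membranes expressing recombinant human 5-HT2C incubated with 1 nM [3H]mesulergine in 50 mM Tris-HCl pH 7.4 containing 0.1% ascorbic acid and pargyline. Mianserin defined nonspecific binding.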

D(3) dopamine receptor = D(3) dopamine receptor (Homo sapiens, UniProt P35462); assay: Displacement of [3H]-methylspiperone from dopamine D3 receptor (unknown origin) after 30 mins; outline: as §1
[5] = target: T1, 5-hydroxytryptamine receptor 2A; assay: Displacement of [3H]-ketanserin from human recombinant 5HT-2A receptor expressed in CHOK1 cell membranes after 60 mins; set-up: species or system CHO-K1
Outline: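 Buffer was 50 mM Tris-HCl pH 7.4 with 5 mM CaCl2 and 0.1% ascorbic acid. Test compound added at a range of concentrations.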

[6] = target: T3, 5-hydroxytryptamine receptor 1A (Homo sapiens, UniProt P08908); assay: Displacement from [3H]8-OH-DPAT from human recombinant 5HT-1A receptor expressed in HEK293 cells after 120 mins; type: cell-based
T3 sequence (P08908 whole entry): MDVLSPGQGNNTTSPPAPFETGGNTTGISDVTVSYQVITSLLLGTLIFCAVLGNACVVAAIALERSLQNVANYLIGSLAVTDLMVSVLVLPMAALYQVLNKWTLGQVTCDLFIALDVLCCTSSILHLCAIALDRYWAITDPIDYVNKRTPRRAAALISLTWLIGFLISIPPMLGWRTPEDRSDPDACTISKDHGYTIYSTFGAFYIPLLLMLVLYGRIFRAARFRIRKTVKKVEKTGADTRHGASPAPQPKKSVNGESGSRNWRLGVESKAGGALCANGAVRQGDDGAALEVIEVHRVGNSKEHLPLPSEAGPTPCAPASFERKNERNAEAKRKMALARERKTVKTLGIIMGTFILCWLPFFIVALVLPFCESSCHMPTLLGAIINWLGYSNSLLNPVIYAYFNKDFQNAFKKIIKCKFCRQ
Outline: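 Membranes from HEK293-EBNA cells stably expressing recombinant human 5-HT1A. Incubated with 2 nM [3H]8-OH-DPAT and test compound at a range of concentrations in 50 mM Tris-HCl pH 7.4 with 5 mM MgSO4.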

[7] = target: 5-hydroxytryptamine receptor 7 (Homo sapiens, UniProt P34969); assay: Displacement of [3H]-LSD from human recombinant 5HT-7 receptor expressed in CHOK1 cell membranes after 120 mins; set-up: species or system CHO-K1
Outline: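 CHO-K1 membranes expressing human 5-HT7 incubated with 3 nM [3H]LSD for 120 min at 27 °C in 50 mM Tris-HCl pH 7.4, 10 mM MgSO4, 0.5 mM EDTA. Filtered on glass-fiber filters presoaked in 0.3% PEI. Methiothepin defined nonspecific binding.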

Mus musculus [8] = assay: Antiobesity activity in C57BL/6 mouse assessed as inhibition of body weight gain at 50 mg/kg, ip measured after 2 to 12 hrs relative to vehicle-treated control; type: functional; settings: C57BL/6, ip, route intraperitoneal
Mus musculus [9] = assay: Antiobesity activity in C57BL/6 mouse assessed as inhibition of food intake at 50 mg/kg, ip measured after 2 to 12 hrs relative to vehicle-treated control; type: functional; settings: C57BL/6, ip, route intraperitoneal
Outline: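 Male mice were acclimated 1 week at 23 ± 3 °C and 50 ± 20% humidity, then fasted 24 h. They were dosed once intraperitoneally with vehicle or compound: 50 mg/kg in C57BL/6, or 12.5, 25 or 50 mg/kg in B6.V-Lep^ob/J. Food intake was measured at 2, 6 and 12 h versus vehicle control.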

[10] = target: T2, 5-hydroxytryptamine receptor 2C; assay: Antagonist activity at serotonin-activated human recombinant 5HT-2C receptor expressed in HEK293 cells assessed as decrease in intracellular calcium level after 5 mins measured for 1 min by fluorescence assay; type: functional, cell-based; settings: read-out: EC50 (the source's name)
Outline: as §2, with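 “Intracellular calcium read on HEK293 cells stably expressing human receptor, seeded 10,000 cells/well and grown 24 h at 37 °C, 5% CO2. Cells” for “Cells”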

Mus musculus [11] = assay: Antiobesity activity in C57BL/6 mouse assessed as inhibition of food intake at 5.6 mg/kg, ip measured after 2 to 12 hrs relative to vehicle-treated control; type: functional; settings: C57BL/6, ip, route intraperitoneal
Outline: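 Male C57BL/6 mice acclimated 1 week (23 ± 3 °C, 50 ± 20% humidity), fasted 24 h, then given intraperitoneal vehicle or drug. Food intake measured over intervals of 2, 6 and 12 h and compared with vehicle control.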

[12] = target: 5-hydroxytryptamine receptor 2B (Homo sapiens, UniProt P41595); assay: Displacement of […] from human recombinant 5HT-2B receptor
Homo sapiens [13] = species on record: Homo sapiens; assay: Selectivity ratio of IC50 for human recombinant 5HT-2B receptor to IC50 for human recombinant 5HT-2C receptor
[14] = target: T4, Alpha-1A adrenergic receptor (Homo sapiens, UniProt P35348); assay: Binding affinity to adrenergic alpha1A receptor (unknown origin)
T4 sequence (P35348 whole entry): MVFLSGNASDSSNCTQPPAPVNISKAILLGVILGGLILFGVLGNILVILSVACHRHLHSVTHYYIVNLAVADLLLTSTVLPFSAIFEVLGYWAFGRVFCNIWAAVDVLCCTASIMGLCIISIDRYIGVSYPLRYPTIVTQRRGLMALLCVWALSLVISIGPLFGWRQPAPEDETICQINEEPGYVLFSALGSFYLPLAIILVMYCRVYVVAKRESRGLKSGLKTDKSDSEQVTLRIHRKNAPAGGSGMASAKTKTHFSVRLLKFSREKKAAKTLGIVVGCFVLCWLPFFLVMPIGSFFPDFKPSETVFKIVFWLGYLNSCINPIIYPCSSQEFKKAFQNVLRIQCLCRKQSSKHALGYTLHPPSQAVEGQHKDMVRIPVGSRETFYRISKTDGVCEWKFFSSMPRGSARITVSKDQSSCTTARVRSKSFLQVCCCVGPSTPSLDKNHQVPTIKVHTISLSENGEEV

[15] = target: T5, Alpha-2A adrenergic receptor (Homo sapiens, UniProt P08913); assay: Binding affinity to adrenergic alpha2A receptor (unknown origin)
T5 sequence (P08913 whole entry): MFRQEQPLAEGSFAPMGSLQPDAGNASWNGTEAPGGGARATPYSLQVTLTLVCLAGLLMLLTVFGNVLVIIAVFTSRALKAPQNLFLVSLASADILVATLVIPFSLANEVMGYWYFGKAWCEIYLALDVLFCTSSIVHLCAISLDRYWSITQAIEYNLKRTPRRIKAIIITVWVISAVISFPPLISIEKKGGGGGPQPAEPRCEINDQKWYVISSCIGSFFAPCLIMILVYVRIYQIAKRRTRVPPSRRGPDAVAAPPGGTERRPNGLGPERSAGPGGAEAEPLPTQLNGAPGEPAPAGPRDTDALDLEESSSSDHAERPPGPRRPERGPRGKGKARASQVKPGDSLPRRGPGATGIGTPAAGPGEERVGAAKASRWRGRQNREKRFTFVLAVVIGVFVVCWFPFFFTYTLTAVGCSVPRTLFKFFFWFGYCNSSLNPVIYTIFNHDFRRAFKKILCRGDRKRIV

Homo sapiens [16] = species on record: Homo sapiens; assay: Selectivity ratio of IC50 for human recombinant 5HT-2B receptor to IC50 for human recombinant 5HT-2A receptor

5-hydroxytryptamine receptor 6, sequence (P50406 whole entry): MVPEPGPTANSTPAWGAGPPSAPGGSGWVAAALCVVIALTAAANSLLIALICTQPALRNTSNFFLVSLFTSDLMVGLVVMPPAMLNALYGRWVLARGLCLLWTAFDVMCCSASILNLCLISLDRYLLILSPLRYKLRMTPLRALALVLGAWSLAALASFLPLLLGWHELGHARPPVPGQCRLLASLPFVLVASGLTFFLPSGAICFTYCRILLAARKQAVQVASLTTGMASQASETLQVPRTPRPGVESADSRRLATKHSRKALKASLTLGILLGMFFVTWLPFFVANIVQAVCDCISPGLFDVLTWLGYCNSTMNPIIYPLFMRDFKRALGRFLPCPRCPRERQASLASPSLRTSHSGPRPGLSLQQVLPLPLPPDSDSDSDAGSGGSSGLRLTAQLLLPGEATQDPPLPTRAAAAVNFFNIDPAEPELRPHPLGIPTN
D(2) dopamine receptor, sequence (P14416 whole entry): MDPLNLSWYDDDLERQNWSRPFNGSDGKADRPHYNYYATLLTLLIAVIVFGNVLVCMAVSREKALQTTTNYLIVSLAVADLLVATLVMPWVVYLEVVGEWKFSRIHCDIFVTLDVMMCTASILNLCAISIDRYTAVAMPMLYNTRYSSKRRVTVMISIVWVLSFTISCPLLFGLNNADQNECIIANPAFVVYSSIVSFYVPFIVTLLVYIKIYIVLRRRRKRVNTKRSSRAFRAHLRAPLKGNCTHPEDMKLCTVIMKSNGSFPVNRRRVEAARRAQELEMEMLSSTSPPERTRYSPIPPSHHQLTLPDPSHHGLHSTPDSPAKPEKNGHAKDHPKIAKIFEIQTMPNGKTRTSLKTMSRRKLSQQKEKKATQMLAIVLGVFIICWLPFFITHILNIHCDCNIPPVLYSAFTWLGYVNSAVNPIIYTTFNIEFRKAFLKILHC
5-hydroxytryptamine receptor 7, sequence (P34969 whole entry): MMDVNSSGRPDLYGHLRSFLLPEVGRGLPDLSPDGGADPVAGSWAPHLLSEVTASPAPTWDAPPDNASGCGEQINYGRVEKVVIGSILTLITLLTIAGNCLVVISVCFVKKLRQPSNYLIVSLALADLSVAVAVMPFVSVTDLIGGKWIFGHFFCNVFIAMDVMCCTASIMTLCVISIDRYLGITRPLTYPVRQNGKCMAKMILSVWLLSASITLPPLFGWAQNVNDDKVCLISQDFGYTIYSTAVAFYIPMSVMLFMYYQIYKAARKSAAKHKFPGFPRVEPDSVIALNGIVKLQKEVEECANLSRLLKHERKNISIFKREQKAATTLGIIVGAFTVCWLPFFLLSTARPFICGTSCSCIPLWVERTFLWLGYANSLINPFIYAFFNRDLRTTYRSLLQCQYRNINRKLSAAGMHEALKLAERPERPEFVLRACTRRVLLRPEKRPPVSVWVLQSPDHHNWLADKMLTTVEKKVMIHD
D(3) dopamine receptor, sequence (P35462 whole entry): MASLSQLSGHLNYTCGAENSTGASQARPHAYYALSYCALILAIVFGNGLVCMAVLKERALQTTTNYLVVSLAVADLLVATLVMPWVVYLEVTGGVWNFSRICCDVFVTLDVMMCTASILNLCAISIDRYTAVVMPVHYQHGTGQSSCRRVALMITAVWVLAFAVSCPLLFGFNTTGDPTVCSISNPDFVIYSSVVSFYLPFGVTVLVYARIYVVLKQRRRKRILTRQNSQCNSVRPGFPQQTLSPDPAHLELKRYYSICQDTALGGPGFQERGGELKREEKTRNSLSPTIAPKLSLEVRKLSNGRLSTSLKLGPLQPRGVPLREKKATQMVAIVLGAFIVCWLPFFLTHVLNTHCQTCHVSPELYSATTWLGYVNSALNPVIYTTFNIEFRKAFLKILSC
T1 sequence (P28223 whole entry): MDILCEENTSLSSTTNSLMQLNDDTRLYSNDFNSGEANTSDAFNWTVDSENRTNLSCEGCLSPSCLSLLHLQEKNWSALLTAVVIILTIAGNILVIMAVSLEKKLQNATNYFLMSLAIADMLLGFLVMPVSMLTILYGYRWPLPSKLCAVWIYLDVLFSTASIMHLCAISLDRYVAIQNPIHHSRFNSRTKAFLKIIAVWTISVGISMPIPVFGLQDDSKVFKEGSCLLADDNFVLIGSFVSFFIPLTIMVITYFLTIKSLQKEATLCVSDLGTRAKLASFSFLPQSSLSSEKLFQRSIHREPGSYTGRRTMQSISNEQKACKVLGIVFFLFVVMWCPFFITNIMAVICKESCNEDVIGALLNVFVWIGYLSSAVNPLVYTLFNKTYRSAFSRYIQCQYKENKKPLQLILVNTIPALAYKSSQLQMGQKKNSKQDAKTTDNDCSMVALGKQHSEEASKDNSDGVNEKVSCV
5-hydroxytryptamine receptor 2B, sequence (P41595 whole entry): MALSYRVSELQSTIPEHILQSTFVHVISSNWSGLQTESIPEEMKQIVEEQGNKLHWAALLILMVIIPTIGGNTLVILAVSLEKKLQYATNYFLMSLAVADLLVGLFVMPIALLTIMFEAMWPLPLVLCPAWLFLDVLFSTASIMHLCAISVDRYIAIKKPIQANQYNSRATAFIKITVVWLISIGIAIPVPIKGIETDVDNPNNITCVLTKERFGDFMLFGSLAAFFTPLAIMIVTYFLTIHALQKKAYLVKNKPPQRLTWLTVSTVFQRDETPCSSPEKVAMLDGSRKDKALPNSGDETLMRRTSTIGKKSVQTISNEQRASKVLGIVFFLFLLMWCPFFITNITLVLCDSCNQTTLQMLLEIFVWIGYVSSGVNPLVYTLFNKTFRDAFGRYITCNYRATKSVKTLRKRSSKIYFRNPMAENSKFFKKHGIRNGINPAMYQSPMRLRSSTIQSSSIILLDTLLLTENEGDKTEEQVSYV

SMILES | IC50 [1] | IC50 [2] | IC50 (D(2) dopamine receptor) | IC50 [3] | IC50 [4] | IC50 (D(3) dopamine receptor) | IC50 [5] | IC50 [6] | IC50 [7] | inhibition in vivo at 50 mg/kg (Mus musculus [8]) | inhibition in vivo at 50 mg/kg (Mus musculus [9]) | IC50 [10] | inhibition in vivo at 5.6 mg/kg (Mus musculus [11]) | IC50 [12] | Ratio IC50 (Homo sapiens [13]) | IC50 [14] | IC50 [15] | Ratio IC50 (Homo sapiens [16])
COc1cccc(Nc2nc(Cc3ccccc3)nc3c2CCNCC3)c1 | 30.4 nM | 549 nM | 163 nM | 77.6 nM | 37.3 nM | 941 nM | 84.4 nM | 823 nM | 497 nM | 63.9% | 55.8% | 9.2 nM |  |  |  |  |  | 
Clc1cccc(N2CCNCC2)c1 [CHLOROPHENYLPIPERAZINE] |  |  |  |  |  |  |  |  |  |  |  |  | 13.1% |  |  |  |  | 
COc1cccc(Nc2nc(N3CCN(C)CC3)nc3c2CCNCC3)c1 |  |  |  |  | 2850 nM |  | > 10000 nM |  |  |  |  | 2300 nM |  |  |  |  |  | 
CN1CCN(c2nc3c(c(Nc4ccc(F)cc4)n2)CCNCC3)CC1 |  |  |  | 153 nM | 337 nM |  | 215 nM |  |  | 5.61% | 11% | 1500 nM |  |  |  |  |  | 
Fc1cccc(Nc2nc(Cc3ccccc3)nc3c2CCNCC3)c1 | 22.2 nM | 735 nM | 63.3 nM | 27.9 nM | 13.3 nM | 674 nM | 4.92 nM | 1250 nM | 1060 nM | 68.9% | 69.4% |  |  |  |  |  |  | 
Fc1ccc(Nc2nc(Cc3ccccc3)nc3c2CCNCC3)cc1 |  |  |  |  | 8.5 nM |  | 1.95 nM |  |  |  |  | 2.6 nM |  |  |  |  |  | 
c1ccc(Cc2nc3c(c(Nc4ccccc4)n2)CCNCC3)cc1 | 36.8 nM | 112 nM | 147 nM |  | 1.98 nM | 272 nM | 2.69 nM | 395 nM | 1560 nM | 71.8% | 64.2% |  |  | 89 nM | 44.9 | 1390 nM | > 10000 nM | 33.1

From ChEMBL document CHEMBL2390866, “Novel pyrimidoazepine analogs as serotonin 5-HT(2A) and 5-HT(2C) receptor ligands for the treatment of obesity” (Eur J Med Chem, 2013)
